Source: ChEMBL document CHEMBL1141180, “Synthesis and antiviral activity of helioxanthin analogues” (J Med Chem, 2005)

Tests used:
[1] = system: Human alphaherpesvirus 2; test: Effective concentration to inhibit 50% of herpes simplex virus type 2 replication in a cell culture model; type: functional, organism-based
[2] = system: Hepatitis C virus; test: Effective concentration to inhibit 50% of hepatitis C virus replication in a cell culture model; type: functional, organism-based, Hepacivirus hominis
Summary of the method: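 HCV replicon Huh-Luc/neo cells grown to confluence, then treated with varying drug concentrations in DMEM with 10% dFBS for 3 days. Medium was removed and cells lysed in passive lysis buffer, shaken 15 min at room temperature. Lysate was mixed with luciferase substrate and luminescence read immediately as the measure of replicon activity.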

[3] = system: CCRF-CEM; test: Cytotoxicity against CEM cell lines of human; type: functional; conditions: read-out: ID50 (the source's name)
[4] = system: Human alphaherpesvirus 1; test: Effective concentration to inhibit 50% of herpes simplex virus type 1 replication in a cell culture model; type: functional, organism-based
[5] = Effective concentration to inhibit 50% of human immunodeficiency virus replication in a cell culture model; type: functional
[6] = system: MT2; test: Cytotoxicity against MT-2 cell lines of human; type: functional; conditions: read-out: ID50 (the source's name)
[7] = system: Hepatitis B virus; test: Effective concentration to inhibit 50% of hepatitis B virus replication in a cell culture model; type: functional, organism-based
[8] = system: Human gammaherpesvirus 4; test: Effective concentration to inhibit 50% of epstein Barr virus replication in a cell culture model; type: functional, organism-based

| SMILES | EC50 [1] [µM] | EC50 [2] [µM] | IC50 [3] [µM] | EC50 [4] [µM] | EC50 [5] [µM] | IC50 [6] [µM] | EC50 [7] [µM] | EC50 [8] [µM] |
| --- | --- | --- | --- | --- | --- | --- | --- | --- |
| O=C(OCc1ccccc1)c1cc2ccc3c(c2c(-c2ccc4c(c2)OCO4)c1COCc1ccccc1)OCO3 | > 50 | 10 | 50 | > 50 | > 100 | 100 | > 10 | > 20 |
| O=C1c2cc3ccc4c(c3c(-c3ccc5c(c3)OCO5)c2CN1CCCO)OCO4 | 7 | > 10 | 6 | 5 | > 8 | 8 | > 0.9 | > 20 |
| CC(=O)NN1C(=O)c2cc3ccc4c(c3c(-c3ccc5c(c3)OCO5)c2C1=O)OCO4 | > 40 | > 10 | 93 | > 40 | > 100 | > 100 | 1 | > 20 |
| COc1ccc(-c2c3c(cc4ccc5c(c24)OCO5)C(=O)NC3)cc1OC | 0.5 | 3 | 5 | 0.6 | > 16 | 16 | > 10 | > 20 |
| O=C(O)c1cc2ccc3c(c2c(-c2ccc4c(c2)OCO4)c1C(=O)O)OCO3 | > 50 | > 10 | > 100 | > 50 | > 100 | > 100 | > 10 | > 20 |
| CN(C)C(=O)c1cc2ccc3c(c2c(-c2ccc4c(c2)OCO4)c1C(=O)O)OCO3 | > 50 | > 10 | 76 | > 50 | > 70 | 70 | > 10 | > 20 |
| CN1Cc2cc3ccc4c(c3c(-c3ccc5c(c3)OCO5)c2C1=O)OCO4 | 14 | 3 | 27 | 14 | > 26 | 26 | 0.08 | > 20 |
| COC(=O)c1cc2ccc3c(c2c(-c2ccc4c(c2)OCO4)c1C(=O)OC)OCO3 | > 50 | 10 | 50 | > 50 | > 28 | 28 | > 20 | > 20 |
| CC(=O)NN1Cc2cc3ccc4c(c3c(-c3ccc5c(c3)OCO5)c2C1=O)OCO4 | 40 | > 10 | 32 | 17 | > 25 | 25 | 0.03 | > 20 |
| O=C1NC(=O)c2c1cc1ccc3c(c1c2-c1ccc2c(c1)OCO2)OCO3 | – | – | – | – | – | – | > 10 | – |
| O=C1c2cc3ccc4c(c3c(-c3ccc5c(c3)OCO5)c2C(=O)N1O)OCO4 | > 30 | > 10 | 17 | > 30 | > 16 | 16 | > 10 | > 5 |
| O=C(O)c1cc2ccc3c(c2c(-c2ccc4c(c2)OCO4)c1COCc1ccccc1)OCO3 | > 25 | > 10 | > 50 | > 25 | > 48 | 48 | > 10 | > 20 |
| COc1ccc(-c2c(C(=O)O)c(C(N)=O)cc3ccc4c(c23)OCO4)cc1OC | > 3 | 3 | 3 | 0.8 | > 10 | 10 | 0.8 | > 20 |
| O=C1OC(O)c2c1c(-c1ccc3c(c1)OCO3)c1c3c(ccc1c2O)OCO3 (configuration not stated) | > 28 | > 10 | 39 | > 23 | > 15 | 15 | > 20 | > 10 |
| CC(=O)NN1Cc2c(cc3ccc4c(c3c2-c2ccc3c(c2)OCO3)OCO4)C1=O | 10 | > 10 | 40 | 5 | > 7 | 7 | > 20 | 13 |
| O=C1c2cc3ccc4c(c3c(-c3ccc5c(c3)OCO5)c2CN1CCCOCc1ccccc1)OCO4 | > 20 | 10 | 67 | 13 | > 28 | 28 | > 20 | > 20 |
| COc1ccc(-c2c3c(cc4ccc5c(c24)OCO5)C(=O)NC3=O)cc1OC | – | – | – | – | – | – | 0.8 | – |
| CN1Cc2c(cc3ccc4c(c3c2-c2ccc3c(c2)OCO3)OCO4)C1=O | 1 | > 3 | 6 | 0.67 | > 8 | 8 | > 20 | > 20 |
| O=C1NCc2c1cc1ccc3c(c1c2-c1ccc2c(c1)OCO2)OCO3 | 0.16 | 1 | 4.5 | 0.29 | > 4 | 4 | 0.08 | 11 |
| CNC(=O)c1cc2ccc3c(c2c(-c2ccc4c(c2)OCO4)c1C(=O)O)OCO3 | > 25 | > 10 | 29 | 12 | > 26 | 26 | > 10 | > 20 |
| COC(=O)c1c(C(=O)O)cc2ccc3c(c2c1-c1ccc2c(c1)OCO2)OCO3 | > 50 | > 10 | 74 | > 50 | > 90 | 90 | > 20 | > 20 |
| O=c1[nH][nH]c(=O)c2c(-c3ccc4c(c3)OCO4)c3c4c(cc(Cl)c3cc12)OCO4 | > 40 | 10 | 38 | > 7 | > 54 | 54 | > 20 | > 20 |
| O=c1[nH][nH]c(=O)c2c(-c3ccc4c(c3)OCO4)c3c4c(ccc3cc12)OCO4 | 1.4 | > 10 | 50 | 1.4 | 2.7 | 16 | 0.03 | > 25 |
| O=c1[nH][nH]c(=O)c2c(-c3ccc4c(c3)OCO4)c3c4c(cc(I)c3cc12)OCO4 | > 40 | 10 | 40 | > 40 | > 2 | 35 | > 10 | > 20 |
| COC1=NC(=O)c2c1cc1ccc3c(c1c2-c1ccc2c(c1)OCO2)OCO3 | > 50 | > 10 | > 100 | > 50 | > 100 | > 100 | > 5 | > 20 |
| Cc1c(C(=O)OCCCO)cc2ccc3c(c2c1-c1ccc2c(c1)OCO2)OCO3 | > 25 | > 10 | 46 | > 25 | > 10 | 10 | > 10 | > 15 |
| Nc1ccn([C@H]2CC[C@@H](CO)O2)c(=O)n1 [ZALCITABINE] | – | – | 5 | – | 0.8 | 70 | – | – |
